Compound activity as filed in PubChem BioAssay.
This is a sample that favours compounds with a hit; in the whole collection about 2.3% have one here.
ERp5 inh: blocks human ERp5 reductase activity on insulin; actives 0.05% (n = 350,000); ERp5 insulin aggregation, absorbance 650 nm, 90 min; inhibition, % at 9.99 µM; Q15084;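 active = mean replicate inhibition above about 25%, with every replicate also reaching it, limit read from the data, passing the limit was not always enough; inconclusive = only one of those two criteria met; inactive = neither criterion met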
Statin myotox sup: protects C2C12 myotubes from simvastatin toxicity; actives 0.78% (n = 330,000); rescue of ATP level, % at 7.49 µM; ATP luminescence, 48 h; scaled: DMSO 0, geranylgeraniol control 100; AID 602340;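 active = mean ATP rescue above about 67%, or every replicate alone reaching that limit, limit read from the data, passing the limit was not always enough; inconclusive = no clear call, values can overlap the other calls; inactive = mean under the limit and some replicate under it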;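 note: myotubes were challenged with 10 µM simvastatin during compound exposure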
PDI turbidity: blocks human protein disulfide isomerase activity | actives 0.052% (n = 350,000) | PDI insulin aggregation turbidity, A650, 90 min | P07237 | inhibition, % at 10 µM;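 active = mean inhibition across replicates of 30% or more, whatever share of single replicates reach that level; inconclusive = mean inhibition below 30% while every single replicate reaches 30%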
Target sequence (P07237 whole entry, looked up): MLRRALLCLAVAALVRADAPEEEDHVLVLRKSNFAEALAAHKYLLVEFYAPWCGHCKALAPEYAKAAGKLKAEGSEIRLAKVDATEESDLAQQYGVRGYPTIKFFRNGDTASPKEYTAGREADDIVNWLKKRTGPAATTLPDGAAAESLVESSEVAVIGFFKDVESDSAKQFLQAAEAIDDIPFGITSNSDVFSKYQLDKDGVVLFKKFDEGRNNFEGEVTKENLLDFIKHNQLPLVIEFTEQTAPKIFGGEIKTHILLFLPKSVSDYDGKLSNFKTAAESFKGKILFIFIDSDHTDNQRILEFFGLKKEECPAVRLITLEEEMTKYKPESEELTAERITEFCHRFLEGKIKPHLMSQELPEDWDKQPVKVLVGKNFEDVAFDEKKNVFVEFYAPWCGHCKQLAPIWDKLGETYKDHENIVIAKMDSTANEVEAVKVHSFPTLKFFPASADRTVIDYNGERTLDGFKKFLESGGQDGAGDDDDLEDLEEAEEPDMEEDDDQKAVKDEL
DENV2 CPE: inhibitors of DENV2 cytopathic effect. DENV2-infected cells, cytopathic effect rescue, plate reader. CPE inhibition, % at 9.99 µM. actives 1.7% (n = 350,000). AID 651640; in the data active = CPE inhibition above about 20%, passing the limit was not always enough; inconclusive = no clear call, values can overlap the other calls; tested in BHK-21 cells;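 note: 0% = median of neutral control wells and 100% = median of positive control wells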
F508del corr: CFTR F508del correction in bronchial cells. actives 0.36% (n = 350,000). activity (quench increase), % at 7.58 µM. AID 720511. CFBE cells, YFP halide quenching; stimulated with forskolin plus potentiator P3; % fluorescence drop versus neutral controls;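 active = mean added fluorescence quench of at least 8% versus neutral control, with both replicates also reaching 8%; inconclusive = only one of the mean or replicate conditions met; inactive = mean below 8% and not both replicates reaching 8%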;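 note: cells transiently co-express mutant CFTR-F508del with the halide-sensitive YFP; corrector assay measuring rescue of mutant channel to the surface after 24 h compound exposure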
Cneo AK release: causes C. neoformans cell lysis. actives 0.2% (n = 360,000). lysis activity, % at 15 µM. adenylate kinase release luminescence, 4 h; normalised: neutral wells 0, clomiphene wells 100;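 active = mean lysis activity across replicates of at least 80%, whatever share of replicates individually reach that level; inactive = mean lysis activity below 80%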
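read-out = cell lysis signal | test system = log-phase Cryptococcus neoformans yeast cells | input = cells at 5 × 10^6 per mL | medium = fresh YPD growth medium | signal = luminescent adenylate kinase detection reagent | timing = 4 h at 37 °C static, read 1 h later | dosing = single dose | controls = Clomiphene as positive lysis control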
Numbers without * were called inactive; ? = inconclusive; . = no result given.

SMILES	ERp5 inh	Statin myotox sup	PDI turbidity	DENV2 CPE	F508del corr	Cneo AK release
CCN(CC)S(=O)(=O)c1ccc(-n2c(=O)c(C(C)C)c(C)n2C)cc1	-0.5	86.8*	-3.7	-2.3	1.0	1.7
CCCCN(C(=O)c1cc(S(=O)(=O)N2CCCCC2)ccc1Cl)c1c(N)n(CC(C)C)c(=O)[nH]c1=O	-0.1	-1.0	-6.3	0.2	10.0*	0.6
C[C@@H]1CN([C@H](C)CO)C(=O)c2cccc(NS(=O)(=O)c3cccs3)c2O[C@@H]1CN(C)Cc1ccc(Oc2ccccc2)cc1	4.3	79.4*	.	-8.1	-4.6	1.8
COc1ccccc1N=c1oc2cc(O)ccc2cc1C(N)=O	.	-129.8	-3.7	.	.	-3.1
CN1C[C@@H]2[C@H](c3ccccc31)[C@H](CO)N2C(=O)Nc1cccc(F)c1	3.4	12.6	.	0.4	0.7	4.9
CNC[C@@H]1OCCCC[C@H](C)Oc2ccc(NC(=O)NC(C)C)cc2C(=O)N([C@H](C)CO)C[C@H]1C	-2.6	.	.	-1.8	-1.6	116.8*
O=C(c1ccccc1F)N1CC[C@H]2[C@H](CO)Nc3ccc(Br)cc3[C@H]21	-1.4	10.2	.	?	2.6	-6.6
O=C(C[C@H]1CC[C@@H]2[C@H](COC[C@H](O)CN2Cc2nccs2)O1)NCc1ccc(Oc2ccccc2)cc1	0.4	12.8	.	18.1	1.3	0.1
COCC(=O)Nc1ccc2c(c1)C(=O)N(C)C[C@@H](OC)[C@@H](C)CN(C(=O)c1ccccn1)[C@H](C)CO2	0.5	6.5	.	23.3*	0.3	0.1
Cc1cc(Cl)c(S(=O)(=O)Nc2ccc3c(c2)OCO3)cc1OCC(N)=O	.	100.5*	5.2	.	.	-0.2
O=C(NC[C@H]1[C@@H](c2ccccc2)[C@@H](CO)N1Cc1ccccc1)c1ccccn1	2.2	.	.	-8.6	-0.2	.
COC(=O)c1cc2ccsc2n1Cc1ccccc1F	-2.9	3.8	-11.7	112.6*	1.0	0.6
O=C(NC1CCC1)[C@H]1[C@H](CO)[C@H]2Cn3c(ccc(/C=C/c4ccccc4)c3=O)[C@H]2N1Cc1ccncc1	-2.4	33.0	.	-8.8	-0.9	-0.7
COc1ccc(C(C)=NNC(=O)c2cccc(S(=O)(=O)N3CCCC3)c2)cc1	5.1	9.5	8.8	8.6	2.7	-3.3
COc1ccc2c3c(n(C)c2c1)[C@@H](CO)N(S(C)(=O)=O)CC31CN(C(=O)c2ccccn2)C1	1.7	.	.	34.1*	-1.7	.
COCCNC(=O)c1ccc(CS(=O)(=O)c2c(Cl)cccc2Cl)o1	4.1	-1.7	.	58.4*	0.7	-0.2
CN(C(=O)[C@@H](Cc1ccccc1)NC(=O)[C@H]1O[C@@H](n2ccc(=O)[nH]c2=O)[C@H](O)[C@@H]1O)C1CCCCC1	3.1	.	.	-5.1	-1.0	.
CO[C@@H]1CN(C)C(=O)c2ccc(NC(=O)C3CC3)cc2OC[C@H](C)N(C(=O)c2ccncc2)C[C@H]1C	1.0	-9.6	.	-8.5	1.7	80.7*
O=C(C[C@@H]1C=C[C@@H](NS(=O)(=O)c2ccc(F)cc2)[C@@H](CO)O1)NCc1ccc(Cl)c(Cl)c1	-2.6	8.6	.	-2.0	2.0	3.6
c1ccc(Cn2nnnc2CN2CCN(Cc3ccc4c(c3)OCO4)CC2)cc1	.	37.5	3.1	.	.	-0.3
COc1ccc2c3c([nH]c2c1)[C@@H](CO)N(C)CC31CCN(C(=O)C2CC2)CC1	.	.	.	-10.7	-1.1	.
C[C@H]1CN([C@@H](C)CO)C(=O)c2cc(-c3cccnc3)cnc2O[C@H]1CN(C)C	0.5	3.3	.	73.0*	1.2	-8.9
COc1ccc(NC(=O)N2CC(=O)N3[C@@H](CO)[C@H](c4ccc(C#CCC5CCCC5)cc4)[C@@H]3C2)cc1	4.3	.	.	22.6*	2.3	.
S=C1N(c2ccccc2)C(c2ccc(Br)cc2)N2CCCN12 (stereo not drawn)	0.4	-1.6	-1.6	42.0*	0.5	2.0
O=C(C[C@@H]1CC[C@H]2[C@@H](COC[C@H](O)CN2Cc2ccc(F)cc2)O1)NCc1ccccc1Cl	-1.3	11.7	.	5.2	1.4	0.8
SMILES	ERp5 inh	Statin myotox sup	PDI turbidity	DENV2 CPE	F508del corr	Cneo AK release
N#Cc1cccc(-c2ccc3c(c2)[C@@H]2[C@@H](CCN2S(=O)(=O)c2ccccc2F)[C@H](CO)N3)c1	-0.5	-47.6	.	-4.7	-0.8	-4.5
C[C@H]1CN([C@@H](C)CO)C(=O)c2cccc(NS(=O)(=O)c3ccccc3)c2O[C@H]1CN(C)Cc1ccc(C(F)(F)F)cc1	-0.6	-27.9	.	78.0*	-1.1	-2.0
COc1ccc2c3c(n(C)c2c1)[C@@H](CO)N(CC1CC1)CC31CCN(C(=O)c2ccc(F)cc2)CC1	-4.0	.	.	15.3	4.5	.
COc1ccccc1NC(=O)N1CCN(c2ccccn2)CC1	3.2	1.6	-12.0	31.4*	-3.4	-1.8
O=C(N1CCOCC1)N1CCN(S(=O)(=O)N2CCOCC2)CC1	.	113.7*	27.4	.	.	-2.1
O=C(CCN1CCOCC1)N/N=C/c1cc([N+](=O)[O-])ccc1OC(F)F	-1.3	-7.3	-5.8	21.5*	1.0	2.1
CCCn1c(N)c(C(=O)CN(C)CC(=O)Nc2ccc(C)cc2)c(=O)[nH]c1=O	-6.8	.	-22.3	-2.8	-2.2	-0.3
CC(=NNC(=O)c1ccncc1)c1cccc(Cl)c1	-9.9	3.7	15.8	-2.2	1.1	-1.0
C[C@H](CO)N1C[C@H](C)[C@H](CN(C)C(=O)Nc2ccc3c(c2)OCO3)Oc2ccc(NC(=O)C3CCCCC3)cc2CC1=O	-1.3	8.6	.	-6.0	1.8	8.9
CCCN1C[C@@H](C)[C@@H](OC)CN(C)C(=O)c2ccc(NS(=O)(=O)c3ccccc3)cc2OC[C@@H]1C	2.0	2.6	.	15.5	-0.5	0.2
C[C@H]1Cn2cnc(C(=O)Nc3ccc(CNC(=O)OC(C)(C)C)cc3)c2C(=O)N1	1.5	27.3	-0.4	4.8	4.4	-0.9
Cc1ccc(S(=O)(=O)NCC[C@H]2CC[C@@H](NC(=O)Nc3ccccc3F)[C@H](CO)O2)cc1	-0.7	-0.4	.	20.4*	-1.1	-3.4
Cc1noc(C)c1NC(=O)N(C)C[C@H]1OCCCC[C@H](C)Oc2ccc(NC(=O)NC3CCCCC3)cc2C(=O)N([C@@H](C)CO)C[C@@H]1C	0.8	.	.	27.7*	-2.9	-1.4
CN1C(=O)c2cc(NC(=O)Cc3cccs3)ccc2OC[C@@H]2O[C@H](CC(=O)NCC3CCCCC3)CC[C@H]21	-0.2	-79.8	.	132.2*	6.4	38.4
CN(C)S(=O)(=O)c1ccc(N2CCCC2)c(C(=O)Nc2ccccc2N2CCOCC2)c1	.	7.9	5.3	.	.	3.3
COc1ccc(CNC(=O)c2cc3c(c(-c4cccc(-c5cccc(C#N)c5)c4)n2)[C@@H](CCO)N([S@](=O)C(C)(C)C)C3)cc1	3.8	-42.6	.	0.1	2.6	41.7
N#CC(=C(O)COC(=O)c1ccc2c(c1)OCCO2)c1nc2ccccc2[nH]1	6.1	.	-5.6	-2.5	-2.5	.
Cc1ccc(-n2[nH]c(C)c(/C=N/c3ccccn3)c2=O)cc1	3.4	-44.5	-10.6	.	.	-1.3
O=C(Nc1ccccc1)N1CCCCN2[C@H](C1)[C@H](c1ccc(C#CC3CC3)cc1)[C@@H]2CO	-8.8	.	.	-5.3	-1.0	108.2*
COCC(=O)N(C)C[C@H]1Oc2cc(-c3cccnc3)ccc2S(=O)(=O)N([C@H](C)CO)C[C@@H]1C	1.2	15.3	.	-2.1	0.5	43.4
CCCCOC(=O)c1ccccc1N1C(=O)C2C3CCC(C3)C2C1=O (stereo not drawn)	-0.3	82.5*	-2.1	?	-1.0	0.6
